Assays:
Canis familiaris [1] = assay: Percent decrease in mean arterial blood pressure was measured in anesthetized dogs; type: functional, Canis lupus familiaris
How it was run: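 Pentobarbital-anesthetized (35 mg/kg iv), ventilated mongrel dogs of either sex (7–14 kg). Mean arterial pressure recorded via femoral arterial catheter and pressure transducer. Log doses given iv at 5-min intervals. Value is percent change from control at the inotropic ED50 dose.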

Canis familiaris [2] = assay: Heart contractility was measured in anesthetized dogs (iv); type: functional; conditions: Canis lupus familiaris
How it was run: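 Mongrel dogs of either sex (7–14 kg), pentobarbital-anesthetized (35 mg/kg iv), ventilated, kept at 37–38 °C. Right-ventricular Walton-Brodie strain-gauge arch at 50 g tension. Increasing log doses given iv via femoral vein at 5-min intervals, peak response recorded. ED50 (dose for 50% contractility rise) by linear regression, mean ± SEM. Separate animal group per drug.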

Canis familiaris [3] = assay: Percent increase in heart rate was measured in anesthetized dogs; type: functional, Canis lupus familiaris
How it was run: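 Heart rate taken from a cardiometer triggered by the femoral arterial pressure pulse, in pentobarbital-anesthetized (35 mg/kg iv), ventilated mongrel dogs (7–14 kg). Escalating iv log doses at 5-min intervals. Reported as percent change from control at the inotropic ED50 dose.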

Compound	Decrease in MAP (Canis familiaris [1]) [%]	ED50 (Canis familiaris [2]) [mg/kg]	Increase in HR (Canis familiaris [3]) [%]
O=C1CCC(c2ccc(-c3ccncc3)cc2)=NN1	29.9	0.146	19.1
O=C1CCC(c2ccc(-c3cccnc3)cc2)=NN1	12.7	0.0194	7.5
O=C1CCC(c2ccc3c(c2)CCC(=O)N3)=NN1	16.1	0.0032	13.2
O=C1CCC(c2ccccc2)=NN1	24.9	6.33	39.1
O=C1CCC(c2ccc(-c3ccccc3)cc2)=NN1	20.9	0.513	18.8
CC(=O)Nc1ccc(C2=NNC(=O)CC2)cc1	15.1	0.0113	8.8
O=C1CCC(c2ccc3c(c2)CCCN3)=NN1	12		37
O=C1CCC(c2ccc(-n3ccnc3)cc2)=NN1 [IMAZODAN]	28.4	0.0501	16.9
